Laboratory results published in PubChem BioAssay AID463184 (Molecular Libraries Program, Specialized Chemistry Center, …, 2010).
The source made the active and inactive calls.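 The calls were made as follows: active = IC50 of 10 microM or lower; inactive = the rest.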

Molecular target: Transitional endoplasmic reticulum ATPase (Homo sapiens) (UniProt P55072)
Experiment: inhibition of purified VCP ATP hydrolysis – biochemical, dose response (AID 463184)
Conditions: purified p97 ATPase, Kinase-Glo luminescence
Summary of the method: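 Test system: human p97 ATPase enzyme. Also added: ATP substrate, added from 500 µM stock. Timing: Compound–enzyme 10 min at RT, ATP hydrolysis 30 min, 37 °C. Measured by: Kinase-Glo Plus luminescence measuring leftover ATP. Evaluation: IC50 from percent remaining activity fit. Benchmarks: DMSO wells and no-enzyme wells.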

Chain of Transitional endoplasmic reticulum ATPase (Homo sapiens) (P55072 whole entry, looked up): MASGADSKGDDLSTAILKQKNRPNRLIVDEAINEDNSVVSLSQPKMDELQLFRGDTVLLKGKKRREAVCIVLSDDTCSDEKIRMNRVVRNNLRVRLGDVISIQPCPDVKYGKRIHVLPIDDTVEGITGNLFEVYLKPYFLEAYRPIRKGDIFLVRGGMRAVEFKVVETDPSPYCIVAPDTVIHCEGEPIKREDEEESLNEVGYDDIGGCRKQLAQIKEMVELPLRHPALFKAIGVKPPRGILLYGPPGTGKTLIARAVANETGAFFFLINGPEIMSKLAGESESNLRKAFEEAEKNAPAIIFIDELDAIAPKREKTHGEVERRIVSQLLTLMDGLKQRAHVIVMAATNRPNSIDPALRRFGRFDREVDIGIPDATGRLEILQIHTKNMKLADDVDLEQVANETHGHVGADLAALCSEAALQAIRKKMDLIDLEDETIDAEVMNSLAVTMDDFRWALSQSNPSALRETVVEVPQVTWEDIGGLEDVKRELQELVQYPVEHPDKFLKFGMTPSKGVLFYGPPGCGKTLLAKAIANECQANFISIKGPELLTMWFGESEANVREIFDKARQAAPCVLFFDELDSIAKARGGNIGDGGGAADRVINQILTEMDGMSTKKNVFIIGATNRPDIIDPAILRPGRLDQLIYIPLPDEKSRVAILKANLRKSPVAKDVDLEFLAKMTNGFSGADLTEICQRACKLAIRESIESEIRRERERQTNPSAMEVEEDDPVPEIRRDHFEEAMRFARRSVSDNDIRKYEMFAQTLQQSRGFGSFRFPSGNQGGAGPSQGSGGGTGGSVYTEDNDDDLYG

With `N#C/C(=C(\O)COC(=O)C1COc2ccccc2O1)c1nc2ccccc2[nH]1` (stereo not drawn) as the compound, how does the IC50 read?
Its IC50 is “inactive”.

Which IC50 does the source give for `Brc1ccccc1CNc1nc(NCc2ccccc2)c2ccccc2n1` here?
The IC50 was 2 µM.

With `Brc1ccc(CNc2nc(NCc3ccccc3)c3ccccc3n2)cc1` as the compound, how does the IC50 read?
Its IC50 is 4.3 µM.

For `Cc1ccccc1CNc1nc(NCc2ccccc2)c2ccccc2n1`, which IC50 is on record?
The IC50 was 2.7 µM.

`Cc1ccc(CNc2nc(NCc3ccccc3)c3ccccc3n2)cc1` was tested. Which IC50 did it give?
The IC50 was 3 µM.

For `COc1cccc(CNc2nc(NCc3ccccc3)c3ccccc3n2)c1`, which IC50 is on record?
The IC50 was 4.5 µM.

With `FC(F)(F)c1ccc(CNc2nc(NCc3ccccc3)c3ccccc3n2)cc1` as the compound, how does the IC50 read?
The IC50 was 2.6 µM.

`CC(C)c1ccc(Nc2nc(N)nc(CCl)n2)cc1` was tested. Which IC50 did it give?
The IC50 was “inactive”.

For `Nc1nc(CCl)nc(N(c2ccccc2)c2ccccc2)n1`, which IC50 is on record?
The IC50 was “inactive”.

For `Fc1cccc(CNc2nc(NCc3ccccc3)c3ccccc3n2)c1`, which IC50 is on record?
The IC50 was 3.1 µM.

For `Clc1ccc(CNc2nc(NCc3ccccc3)c3ccccc3n2)cc1Cl`, which IC50 is on record?
The IC50 was 3 µM.

How did the IC50 turn out when `Clc1cccc(CNc2nc(NCc3ccccc3)c3ccccc3n2)c1` was run?
The IC50 was 2.7 µM.

How did the IC50 turn out when `Fc1ccccc1CNc1nc(NCc2ccccc2)c2ccccc2n1` was run?
The IC50 was 2.9 µM.

How did the IC50 turn out when `COc1ccc(CNc2nc(NCc3ccccc3)c3ccccc3n2)cc1` was run?
Its IC50 is 3 µM.

With `COc1ccccc1CNc1nc(NCc2ccccc2)c2ccccc2n1` as the compound, how does the IC50 read?
Its IC50 is 3.6 µM.

Which IC50 does the source give for `Cc1c(Cl)cccc1Nc1nc(N)nc(CCl)n1` here?
The IC50 was “inactive”.

With `c1ccc(CNc2nc(NCc3ccccc3)c3ccccc3n2)cc1` as the compound, how does the IC50 read?
The IC50 was 1.6 µM.

How did the IC50 turn out when `Clc1ccccc1CNc1nc(NCc2ccccc2)c2ccccc2n1` was run?
The IC50 was 5.3 µM.

`Cc1cccc(CNc2nc(NCc3ccccc3)c3ccccc3n2)c1` was tested. Which IC50 did it give?
Its IC50 is 2.3 µM.

For `Clc1ccc(CNc2nc(NCc3ccccc3)c3ccccc3n2)cc1`, which IC50 is on record?
The IC50 was 3.1 µM.

`Nc1nc(CCl)nc(Nc2ccc(Oc3ccccc3)cc2)n1` was tested. Which IC50 did it give?
The IC50 was “inactive”.

How did the IC50 turn out when `FC(F)(F)c1cc(CNc2nc(NCc3ccccc3)c3ccccc3n2)ccc1Cl` was run?
The IC50 was 4.7 µM.

How did the IC50 turn out when `Brc1cccc(CNc2nc(NCc3ccccc3)c3ccccc3n2)c1` was run?
Its IC50 is 3.7 µM.

`N#C/C(=C(\O)COC(=O)CNc1ccc(C(F)(F)F)cc1[N+](=O)[O-])c1nc2ccccc2[nH]1` was tested. Which IC50 did it give?
The IC50 was “inactive”.

`Nc1nc(CCl)nc(Nc2ccc(Cl)c(Cl)c2)n1` was tested. Which IC50 did it give?
The IC50 was “inactive”.

`Fc1ccc(CNc2nc(NCc3ccccc3)c3ccccc3n2)cc1` was tested. Which IC50 did it give?
The IC50 was 2.6 µM.

`N#C/C(=C(\O)COC(=O)CCC(=O)c1ccc2c(c1)OCCO2)c1nc2ccccc2[nH]1` was tested. Which IC50 did it give?
Its IC50 is 10 µM.

Which IC50 does the source give for `CCc1nc2ccccc2n1CC(=O)OC/C(O)=C(/C#N)c1nc2ccccc2[nH]1` here?
The IC50 was “inactive”.
